Activity calls are given as the source filed them.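 How the source made its calls, unless noted: active means current rise at least 3 SD above the untreated control mean in each of two repeat wells; inactive means the rest.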
Experiments:
[1] = nonspecific flux increase, KCNQ1-free cells – parental CHO cells, counter-screen for KCNQ1 potentiator project (AID 493006;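 active means duplicate-averaged activation above buffer control mean plus 5 SD of those controls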;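 on activation: fluorescence ratio of max minus min over baseline after K+ and Tl+ depolarization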); conditions: parental CHO-K1 cells, FluxOR thallium flux, at 10 µM; stronger effect = higher value
How it was run: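 Material: parental CHO-K1 cells, FluxOR dye-loaded; Also added: Potassium/thallium depolarization pulse; Schedule: overnight 37 °C plating, 90 min dye, 20 min dark compound; Signal: kinetic FluxOR fluorescence, 10 s baseline, 110 s after stimulus.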

[2] = target: Potassium voltage-gated channel subfamily KQT member 1 (Homo sapiens) (UniProt P51787); assay: enhancement of KCNQ1 channel thallium flux – FluxOR thallium flux, CHO cells, duplicates, confirmation (AID 493007;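 active means potentiation averaged over duplicate wells exceeding buffer-only control mean by more than 3 SD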;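 on outcome: cells depolarized by a potassium plus thallium sulfate stimulus after compound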); conditions: KCNQ1 cell line, FluxOR thallium flux fluorescence, at 10 µM; stronger effect = higher value, % of reference activator effect, buffer zero
How it was run: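 System: KCNQ1-expressing CHO cell line; technique: kinetic thallium influx fluorescence with FluxOR dye, 10 s baseline, 110 s post-stimulus; timing: dye 90 min then compound 20 min, both at room temperature; controls: buffer-only wells as 0% and R-L3 activator as 100%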

[3] = target: Potassium voltage-gated channel subfamily KQT member 2 (Rattus norvegicus) (UniProt O88943); assay: KCNQ2 thallium flux enhancement – KCNQ2-CHO-K1 cells, selectivity assay for KCNQ1 potentiator project (AID 493009;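 active means mean duplicate potentiation above the buffer control mean plus 5 SD of buffer wells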;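 further: assay conditions were tuned for KCNQ1 rather than KCNQ2 modulators; signal is max minus min fluorescence divided by baseline after thallium stimulus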); conditions: FluxOR thallium flux fluorescence, at 10 µM; stronger effect = higher value, scaled: buffer 0, activator control 100
[4] = target: Potassium voltage-gated channel subfamily KQT member 1 (Homo sapiens) (UniProt P51787); assay: KCNQ1 activators by electrophysiology – IonWorks patch clamp, KCNQ1-CHO cells, orthogonal assay for KCNQ1 potentiator project, confirmation (AID 493184); conditions: automated patch clamp current, at 10 µM; stronger effect = higher value;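 on current potentiation: percent change of the same well's current before compound addition so 0% = no change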
How it was run: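 Test system: KCNQ1-expressing CHO cells. Medium: pH 7.4 external bath. Probe or stimulus: voltage step from -90 mV holding to +40 mV, 2,000 ms. Compound: 10 µM final, single point. Detection: automated perforated-patch electrophysiology. Read-out: percent current increase versus pre-compound level. Repeats: two replicates.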

Sequence of Potassium voltage-gated channel subfamily KQT member 1 (Homo sapiens) (P51787 whole entry, looked up): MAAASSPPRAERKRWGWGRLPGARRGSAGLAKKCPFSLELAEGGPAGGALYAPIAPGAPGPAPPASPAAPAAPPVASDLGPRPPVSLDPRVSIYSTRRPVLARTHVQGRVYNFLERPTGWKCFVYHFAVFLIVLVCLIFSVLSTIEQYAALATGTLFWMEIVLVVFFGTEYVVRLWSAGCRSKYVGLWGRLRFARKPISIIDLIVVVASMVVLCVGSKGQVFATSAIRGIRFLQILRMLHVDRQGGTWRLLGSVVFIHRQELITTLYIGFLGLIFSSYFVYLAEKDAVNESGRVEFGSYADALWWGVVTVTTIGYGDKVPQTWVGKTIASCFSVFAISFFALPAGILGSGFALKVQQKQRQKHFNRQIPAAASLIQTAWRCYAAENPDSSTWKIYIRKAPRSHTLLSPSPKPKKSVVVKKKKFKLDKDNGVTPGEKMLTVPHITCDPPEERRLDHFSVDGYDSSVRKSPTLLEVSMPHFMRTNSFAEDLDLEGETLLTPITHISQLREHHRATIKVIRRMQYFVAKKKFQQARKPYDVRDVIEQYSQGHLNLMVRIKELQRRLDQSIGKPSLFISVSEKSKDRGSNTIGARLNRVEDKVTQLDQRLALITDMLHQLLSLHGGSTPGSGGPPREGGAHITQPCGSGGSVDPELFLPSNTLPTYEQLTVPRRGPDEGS
Sequence of Potassium voltage-gated channel subfamily KQT member 2 (Rattus norvegicus) (O88943 whole entry, looked up): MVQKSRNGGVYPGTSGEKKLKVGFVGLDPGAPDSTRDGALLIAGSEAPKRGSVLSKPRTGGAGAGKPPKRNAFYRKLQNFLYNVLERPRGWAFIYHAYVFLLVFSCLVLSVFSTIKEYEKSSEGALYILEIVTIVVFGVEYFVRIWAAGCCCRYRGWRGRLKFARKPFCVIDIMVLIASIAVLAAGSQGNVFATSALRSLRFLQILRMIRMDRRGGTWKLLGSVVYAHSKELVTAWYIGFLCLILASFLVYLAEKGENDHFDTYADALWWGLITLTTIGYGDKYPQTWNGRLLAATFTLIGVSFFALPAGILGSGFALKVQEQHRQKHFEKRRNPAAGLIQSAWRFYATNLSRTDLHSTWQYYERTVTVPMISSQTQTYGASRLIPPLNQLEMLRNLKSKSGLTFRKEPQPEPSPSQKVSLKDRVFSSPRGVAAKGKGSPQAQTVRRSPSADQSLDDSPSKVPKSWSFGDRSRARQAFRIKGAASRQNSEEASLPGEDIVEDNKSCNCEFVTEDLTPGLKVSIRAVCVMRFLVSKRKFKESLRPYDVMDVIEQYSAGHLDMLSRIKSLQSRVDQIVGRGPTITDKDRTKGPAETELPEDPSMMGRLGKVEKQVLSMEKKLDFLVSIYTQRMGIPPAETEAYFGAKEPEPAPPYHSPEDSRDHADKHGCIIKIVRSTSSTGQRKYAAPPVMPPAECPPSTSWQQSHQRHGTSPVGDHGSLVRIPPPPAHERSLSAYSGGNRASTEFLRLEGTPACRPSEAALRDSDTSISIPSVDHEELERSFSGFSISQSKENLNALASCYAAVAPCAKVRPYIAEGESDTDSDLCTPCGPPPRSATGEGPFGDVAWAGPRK

SMILES	outcome [1]	outcome [2]	outcome [3]	outcome [4]	activation [1]	potentiation [2]	potentiation [3]	current potentiation [4]
COc1ccc(C(=O)O/N=C(\N)c2ccccc2Cl)cc1OC	inactive	inactive	inactive	inactive				
CN(CCCNC(=O)CSc1cc(=O)n(C)c2ccc(Cl)cc12)Cc1ccccc1	inactive	inactive	inactive	inactive				
O=C(CCN1CCCCCC1)Nc1ccc(F)cc1	inactive	inactive	inactive	inactive				
CC(/C=N/n1c(-c2ccc(C)cc2)n[nH]c1=S)=C\c1ccco1	inactive	inactive	inactive	inactive				
Cc1ccccc1C(=O)NNC(=O)C(=O)Nc1cccc(Cl)c1C				inactive	346% (active)	168% (active)	406% (active)	
O=C(c1cc([N+](=O)[O-])cc([N+](=O)[O-])c1)N1CCCc2ccccc21	inactive	inactive	inactive	inactive				
COC(=O)C1C(c2ccc(OC)c(OC)c2)NC(c2ccc(OC)c(OC)c2)C(C(=O)OC)S1(=O)=O (stereo not given)	inactive	inactive	inactive	inactive				
CCc1ccc(S(=O)(=O)Nc2cc3c(cc2N2CCCCC2)n(C)c(=O)c(=O)n3C)cc1	inactive	inactive	inactive	inactive				
Cc1ccc(S(=O)(=O)NCC(c2ccc3c(c2)OCO3)N2CCOCC2)cc1 (stereo not given)	inactive	inactive	inactive	inactive				
CC(=O)N/C(=C/c1ccc2c(c1)OCO2)C(=O)O	inactive	inactive	inactive	inactive				
CCCn1c(=S)[nH]c2ccc(C(F)(F)F)cc21		inactive	inactive	inactive	158% (active)			
CC(=O)c1cccc(NC(=S)NC(=O)c2ccc(Cl)cc2)c1	inactive	inactive	inactive	inactive				
O=C(NC(=S)N1CCCCCC1)c1ccc(Cl)cc1Cl		inactive		inactive	148% (active)		158% (active)	
O=C(ONC1=NCCCCC1)c1ccc(Cl)cc1	inactive	inactive	inactive	inactive				
COc1cc(C(=O)NNC(=O)C2CC2)cc(OC)c1OC	inactive	inactive	inactive	inactive				
COc1ccc(-c2csc(NC(=O)C3=NN(c4ccccc4)C(=O)CC3)n2)cc1	inactive		inactive			146% (active)		101% (active)
O=C1NC(=S)SC1=C1CCCC1				inactive	142% (active)	24.5% (active)	166% (active)	
O=C(c1cc(COc2ccc3ncccc3c2)on1)N1CCCC(O)C1 (stereo not given)	inactive	inactive	inactive	inactive				
O=S1(=O)Nc2c(ccc3cccnc23)-c2ccccc21	inactive			inactive		21% (active)	154% (active)	
O=C(Nc1nccs1)c1ccc(-c2ccc(F)c(Cl)c2)o1	inactive	inactive	inactive	inactive				

SMILES	outcome [1]	outcome [2]	outcome [3]	outcome [4]	activation [1]	potentiation [2]	potentiation [3]	current potentiation [4]
CCN(C(=S)NC(=O)c1ccccc1Br)C1CCCCC1				inactive	358% (active)	124% (active)	370% (active)	
CCOC(=O)Cn1nc(-c2ccc(F)cc2)cc(Cc2ccccc2)c1=O	inactive	inactive	inactive	inactive				
Cc1cccc(-n2c(C)cc(/C=N/NC(N)=S)c2C)c1	inactive	inactive	inactive	inactive				
NS(=O)(=O)c1ccc(NC(=S)Nc2ccc(OCc3ccccc3)cc2)cc1	inactive	inactive	inactive	inactive				
CCOC(=O)c1sc(NC(=S)NC(=O)c2ccco2)nc1C				inactive	142% (active)	37% (active)	157% (active)	
Cc1cccc(NC(=O)C(=O)NNC(=O)c2ccc(C(C)(C)C)cc2)c1				inactive	485% (active)	179% (active)	483% (active)	
Cc1ccc2oc(C(=O)N3CCN(c4cccc(C)n4)CC3)c(C)c2c1	inactive	inactive	inactive	inactive				
CC1C/C(=C/c2ccncc2)C(=O)/C(=C/c2ccncc2)C1 (stereo not given)	inactive	inactive	inactive	inactive				
COc1cccc(NC(=O)NCC2CCN(Cc3ccc(F)cc3)CC2)c1	inactive	inactive	inactive	inactive				
COc1ccc2c(c1)cc(C)c1nnc(SCC(=O)N3CCN(C(=O)c4ccco4)CC3)n12	inactive	inactive	inactive	inactive				
CCOC(=O)C1CCN(C(=O)c2c(C)oc3c2C(=O)c2ccccc2C3=O)CC1	inactive	inactive	inactive	inactive				
Cc1ccc(C(=O)CC(=O)COc2ccc(Cl)cc2)cc1	inactive			inactive		184% (active)	252% (active)	
CCOc1ncccc1C(=O)OCc1ccc(C#N)cc1				inactive	286% (active)	114% (active)	392% (active)	
CC(C)(C)c1cc(C(=O)NNC(=O)c2ccc(C(F)(F)F)cc2)no1	inactive			inactive		32% (active)	161% (active)	
C=CCN(CC=C)C(=S)NC(=O)c1ccc([N+](=O)[O-])cc1				inactive	366% (active)	137% (active)	359% (active)	
O=C(NC(=S)NC1CCCCC1)c1ccc(Cl)cc1				inactive	202% (active)	262% (active)	390% (active)	
CC1Cc2ccccc2N1C(=S)NC(=O)C1(C)CC1(Cl)Cl (stereo not given)				inactive	236% (active)	72.5% (active)	267% (active)	
CN1C=CC=C/C1=C1\SC(=S)N(C2CCCCC2)C1=O	inactive	inactive	inactive	inactive				
Fc1cccc(/C=N/Nc2ccc3ccccc3n2)c1	inactive	inactive	inactive	inactive				
Cc1nc2sc(C(c3ccccc3)N3CCN(C(=O)c4ccco4)CC3)c(O)n2n1 (stereo not given)	inactive	inactive	inactive	inactive				

SMILES	outcome [1]	outcome [2]	outcome [3]	outcome [4]	activation [1]	potentiation [2]	potentiation [3]	current potentiation [4]
CC1CCCCC1NC(=S)NC(=O)c1cccs1 (stereo not given)				inactive	181% (active)	100% (active)	300% (active)	
Cc1noc(C)c1COc1ccc(CC(=O)NCc2ccccc2)cc1	inactive	inactive	inactive	inactive				
CSc1ccccc1NC(=O)c1ccc2c(c1)CCN2S(C)(=O)=O	inactive	inactive	inactive	inactive				
CCOC(=O)c1cnc2c(C)c(Cl)ccc2c1N1CCN(CC)CC1	inactive	inactive	inactive	inactive				
COc1ccc(OC)c(/C=C2\SC(=S)N(NS(=O)(=O)c3ccc(C)cc3)C2=O)c1					166% (active)	102% (active)	240% (active)	47.4% (active)
N#CC1(c2ccc(NC(=O)c3ccccc3F)cc2)CCCC1	inactive	inactive	inactive	inactive				
O=C(CCC1CCN(C(=O)c2cncs2)CC1)Nc1ccccc1				inactive	446% (active)	164% (active)	464% (active)	
COCCCNc1nc2ccccc2nc1NS(=O)(=O)c1cccs1	inactive	inactive	inactive	inactive				
COc1ccc(Cl)cc1NC(=O)CNc1ccc(F)cc1C	inactive	inactive	inactive	inactive				
O=C(CSc1ncnc2c1cnn2-c1ccc(F)cc1)NC1CCCC1	inactive	inactive	inactive	inactive				
CCOC(=O)c1c(NS(=O)(=O)c2cccc(OC)c2)sc2c1CCC2	inactive		inactive	inactive		59% (active)		
CC(C)C(=O)Nc1c(-c2ccccc2F)c(=O)c2ccccc2n1C	inactive	inactive	inactive	inactive				
Cc1ccc2c(c1)C1CN(C)CCC1N2C(=S)NC(=O)c1ccc(Cl)cc1Cl (stereo not given)				inactive	194% (active)	50% (active)	217% (active)	
O=S(=O)(/C=C/c1ccccc1)n1cnc2ccccc21	inactive	inactive	inactive	inactive				
CCCc1cc2c(-c3ccccc3)cc(=O)oc2cc1OCc1ccc(C(=O)O)o1				inactive	193% (active)	73% (active)	222% (active)	
C=CCn1c(SCC(N)=O)nc2scc(-c3ccc(C)o3)c2c1=O				inactive	223% (active)	79.5% (active)	230% (active)	
Cc1ccc(-n2c(=S)[nH]c3c(oc4ccccc43)c2=O)cc1C				inactive	160% (active)	23.5% (active)	150% (active)	
S=c1[nH]nc(-c2ccco2)n1/N=C/c1ccc(Cl)cc1Cl				inactive	174% (active)	48% (active)	173% (active)	
Cc1ccc(-c2c(C(=O)O)c3ccccc3[nH]c2=O)cc1	inactive	inactive	inactive	inactive				
CCCCn1c(=O)nc2n(-c3ccccc3C)c3ccccc3cc-2c1=O	inactive	inactive	inactive	inactive				

Reference: PubChem BioAssay
